Laboratory results taken from ChEMBL document CHEMBL3580655, “Identification of a Potent Inhibitor of CREB-Mediated Gene Transcription with Efficacious in Vivo Anticancer Activity” (J Med Chem, 2015).
Activity calls are given as the source filed them. No cut-off for these calls is given here.

Assays:
A549 = assay: Antiproliferative activity against human A549 cells assessed as inhibition of cell growth after 72 hrs by MTT assay; type: functional; conditions: A549, 72 h
In short: (§1)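 Cells seeded, allowed to attach overnight, then exposed to a range of concentrations for 72 h. MTT 0.5 mg/mL in complete medium, 3 h at 37 °C, formazan dissolved in DMSO, absorbance 570 nm. Percent growth = 100×(treated−time-zero)/(medium control−time-zero). GI50 from nonlinear regression of the growth–concentration curve. Mean ± SD of at least two independent experiments in duplicate; highest concentration 100 μM.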

MDA-MB-231 = assay: Antiproliferative activity against human MDA-MB-231 cells assessed as inhibition of cell growth after 72 hrs by MTT assay; type: functional; conditions: MDA-MB-231, 72 h; in short: as §1
MDA-MB-468 = assay: Antiproliferative activity against human MDA-MB-468 cells assessed as inhibition of cell growth after 72 hrs by MTT assay; type: functional; conditions: MDA-MB-468, 72 h; in short: as §1
MCF7 = assay: Antiproliferative activity against human MCF7 cells assessed as inhibition of cell growth after 72 hrs by MTT assay; type: functional; conditions: MCF7, 72 h; in short: as §1
HEK-293T = assay: Inhibition of CREB-mediated gene transcription in human HEK293T cells assessed as inhibition of forskolin-stimulated Nurr1/NR4A2 transcription at 1000 nM after 1 hr by qRT-PCT analysis; type: cell-based
In short: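 HEK 293T cells exposed to a range of compound concentrations for 1 h, then DMSO or forskolin (10 μM) for 45 min. Nurr1/NR4A2 transcript level measured by qRT-PCR as relative mRNA.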

[1] = Inhibition of CREB-mediated gene transcription in human HEK293T cells transfected with pCRE-RLuc by renilla luciferase reporter assay; type: cell-based; conditions: HEK-293T
[2] = target: Cellular tumor antigen p53 (Homo sapiens) (UniProt P04637); assay: Inhibition of P53 (unknown origin) transfected in human HEK293T cells assessed as inhibition of forskolin-stimulated gene transcription at > 1 uM after 30 mins by CRE-RLuc complementation assay; type: cell-based; conditions: HEK-293T
Sequence of Cellular tumor antigen p53 (Homo sapiens) (P04637 whole entry, looked up, the tested form may be a part): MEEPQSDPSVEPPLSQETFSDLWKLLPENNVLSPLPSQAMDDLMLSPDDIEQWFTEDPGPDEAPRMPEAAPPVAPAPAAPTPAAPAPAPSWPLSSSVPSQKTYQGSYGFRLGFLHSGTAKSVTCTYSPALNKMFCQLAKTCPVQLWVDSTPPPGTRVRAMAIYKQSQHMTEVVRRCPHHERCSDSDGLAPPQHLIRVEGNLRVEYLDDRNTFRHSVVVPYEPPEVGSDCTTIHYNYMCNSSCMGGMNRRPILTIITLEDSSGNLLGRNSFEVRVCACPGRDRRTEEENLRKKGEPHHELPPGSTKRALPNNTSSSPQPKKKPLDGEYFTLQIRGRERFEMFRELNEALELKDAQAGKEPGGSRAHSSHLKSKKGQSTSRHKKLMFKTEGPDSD
In short: (§2)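 HEK 293T cells transfected with the relevant plasmid combinations (VP16-CREB: VP16 activation domain fused to full-length CREB; or p53), then exposed to a range of concentrations before Renilla luciferase measurement. Activity normalized to protein concentration, expressed as RLU/μg protein.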

[3] = target: Cellular tumor antigen p53 (Homo sapiens) (UniProt P04637); assay: Inhibition of P53 (unknown origin) transfected in human HEK293T cells assessed as inhibition of forskolin-stimulated gene transcription after 30 mins by CRE-RLuc complementation assay; type: cell-based; conditions: HEK-293T; in short: as §2

| SMILES | GI50 (A549) [µM] | GI50 (MDA-MB-231) [µM] | GI50 (MDA-MB-468) [µM] | GI50 (MCF7) [µM] | inhibition (HEK-293T) | IC50 [1] [µM] | inhibition [2] | inhibition [3] |
| --- | --- | --- | --- | --- | --- | --- | --- | --- |
| NCCCOc1cc2ccccc2cc1C(=O)NCCCOc1cc2ccccc2cc1C(=O)Nc1ccc(Cl)cc1O | 0.29 | 0.37 | 0.22 | 0.14 | Active |  |  |  |
| NCCCOc1ccccc1C(=O)NCCCOc1cc2ccccc2cc1C(=O)Nc1ccc(Cl)cc1O | 2.32 | 5.82 | 2.32 | 2.66 |  | 5.3 |  |  |
| NCCCOc1cc2ccccc2cc1C(=O)NCCCOc1ccccc1C(=O)Nc1ccc(Cl)cc1O | 2.44 | 4.61 | 1.82 | 2.3 |  | 10.1 |  |  |
| NCCOc1cc2ccccc2cc1C(=O)NCCOc1cc2ccccc2cc1C(=O)Nc1ccc(Cl)cc1O | 1.16 | 1.21 | 0.25 | 0.81 |  | 0.3 |  |  |
| CNCCCOc1cc2ccccc2cc1C(=O)NCCCOc1cc2ccccc2cc1C(=O)Nc1ccc(Cl)cc1O | 0.26 | 0.26 | 0.2 | 1.65 |  | 18.5 |  |  |
| NCCCOc1cc2ccccc2cc1C(=O)NCCCOc1cc2ccccc2cc1C(=O)Nc1ccc(Cl)cc1 | 0.95 | 1 | 1.62 | 1.72 |  | 4.69 |  |  |
| NCCCOc1cc2ccccc2cc1C(=O)NCCOc1cc2ccccc2cc1C(=O)Nc1ccc(Cl)cc1O |  |  |  |  |  |  | Active | inactive |
| O=C(NCCCOc1cc2ccccc2cc1C(=O)Nc1ccc(Cl)cc1O)c1cc2ccccc2cc1OCCCN1CCOCC1 | > 100 | > 100 | 13.7 | > 100 |  | > 50 |  |  |
| NCCOc1cc2ccccc2cc1C(=O)NCCCOc1cc2ccccc2cc1C(=O)Nc1ccc(Cl)cc1O | 2.17 | 2.71 | 1.85 | 1.89 |  | 5.23 |  |  |
| O=C(NCCCOc1cc2ccccc2cc1C(=O)Nc1ccc(Cl)cc1O)c1cc2ccccc2cc1OCCCO | 39.1 | 82.7 | 10.2 | 29 |  | 7.3 |  |  |
